Results on one molecule are retold here after ChEMBL document CHEMBL3108739, “Activation and inhibition of thermosensitive TRP channels by voacangine, an alkaloid present in Voacanga africana, an African tree” (J Nat Prod, 2014).

The source made the active and inactive calls. No cut-off for these calls is given here.

Assay [1] has as its target T1, Transient receptor potential cation channel subfamily V member 1 (Homo sapiens, UniProt Q8NER1). Description: Competitive antagonist activity at human brain TRPV1 expressed in HEK293T cells assessed as inhibition of CAP-induced intracellular Ca2+ influx preincubated for 3 mins followed by CAP challenge. As to conditions: HEK-293T. Format: cell-based. In short, it runs like this: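 hTRPV1-HEK293T, Fluo-4 Ca2+ at 37 °C; antagonist (0.3−100 μM) preincubated 3 min then 0.01 μM capsaicin; DMSO final 0.1−1%. IC50 from dose−inhibition curves; data as % of 10 μM capsaicin.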

Assay [2] has as its target T2, Transient receptor potential cation channel subfamily A member 1 (Homo sapiens, UniProt O75762). The experiment in a line: Agonist activity at TRPA1 isolated from human W138 cells expressed in HEK T-REx cells assessed as intracellular Ca2+ influx at 10 to 100 uM by Fluo-4 AM staining-based fluorescence analysis. Format: cell-based. In short, it runs like this: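 Tetracycline-induced (1 μg/mL) stable hTRPA1 in HEK T-REx cells, Fluo-4 AM loaded (3 μM, 1 h, 37 °C) in HEPES buffer pH 7.4 with probenecid; Ca2+ read at 37 °C. Compound 0.01−100 μM; HC-030031 30 μM pretreated 3 min. Responses as % of 5 μM ionomycin or of 100 μM AITC; TREx cells without TRPA1 as control; n = 4−8.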

For assay [3], the target named is T2, Transient receptor potential cation channel subfamily A member 1. Description: Antagonist activity at TRPA1 isolated from human W138 cells expressed in HEK293T cells assessed as AITC-induced intracellular Ca2+ influx at 100 uM by Fluo-4 AM staining-based fluorescence analysis. Particulars: HEK-293T. Format: cell-based.
For assay [4], the target named is Transient receptor potential cation channel subfamily M member 8 (Mus musculus) (UniProt Q8R4D5). Particulars: Dorsal root ganglion, HEK T-REx, 3 to 30 uM.
Transient receptor potential cation channel subfamily M member 8 (Mus musculus), sequence (Q8R4D5 whole entry): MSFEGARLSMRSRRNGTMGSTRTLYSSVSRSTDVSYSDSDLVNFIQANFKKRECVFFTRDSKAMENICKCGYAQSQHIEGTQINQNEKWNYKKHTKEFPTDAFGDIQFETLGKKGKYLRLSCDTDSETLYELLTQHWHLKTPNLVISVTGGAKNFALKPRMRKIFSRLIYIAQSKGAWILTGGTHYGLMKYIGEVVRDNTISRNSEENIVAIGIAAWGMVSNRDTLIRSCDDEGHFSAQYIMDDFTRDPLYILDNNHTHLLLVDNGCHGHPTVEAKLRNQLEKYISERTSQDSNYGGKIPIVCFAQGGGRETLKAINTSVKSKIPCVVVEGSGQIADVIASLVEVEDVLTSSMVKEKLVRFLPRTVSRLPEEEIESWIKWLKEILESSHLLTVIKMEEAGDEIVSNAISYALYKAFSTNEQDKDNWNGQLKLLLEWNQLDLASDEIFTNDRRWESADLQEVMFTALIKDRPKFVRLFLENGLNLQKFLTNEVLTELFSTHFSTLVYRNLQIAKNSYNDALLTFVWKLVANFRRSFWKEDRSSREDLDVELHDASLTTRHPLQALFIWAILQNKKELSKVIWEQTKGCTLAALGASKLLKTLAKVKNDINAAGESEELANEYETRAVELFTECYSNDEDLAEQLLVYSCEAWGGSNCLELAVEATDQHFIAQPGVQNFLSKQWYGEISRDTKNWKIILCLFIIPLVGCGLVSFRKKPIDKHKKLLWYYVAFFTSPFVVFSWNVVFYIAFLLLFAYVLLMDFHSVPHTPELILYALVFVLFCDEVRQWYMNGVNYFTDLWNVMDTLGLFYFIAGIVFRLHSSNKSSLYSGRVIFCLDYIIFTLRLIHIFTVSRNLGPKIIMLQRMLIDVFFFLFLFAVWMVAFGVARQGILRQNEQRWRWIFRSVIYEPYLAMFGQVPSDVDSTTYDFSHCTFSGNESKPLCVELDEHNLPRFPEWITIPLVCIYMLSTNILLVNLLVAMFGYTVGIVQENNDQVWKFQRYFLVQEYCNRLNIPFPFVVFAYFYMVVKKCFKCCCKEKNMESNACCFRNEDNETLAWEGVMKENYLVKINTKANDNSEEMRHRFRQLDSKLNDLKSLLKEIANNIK
Assay [5] addresses T3, Transient receptor potential cation channel subfamily V member 2 (Homo sapiens) (UniProt Q9Y5S1).
T3 sequence (whole entry): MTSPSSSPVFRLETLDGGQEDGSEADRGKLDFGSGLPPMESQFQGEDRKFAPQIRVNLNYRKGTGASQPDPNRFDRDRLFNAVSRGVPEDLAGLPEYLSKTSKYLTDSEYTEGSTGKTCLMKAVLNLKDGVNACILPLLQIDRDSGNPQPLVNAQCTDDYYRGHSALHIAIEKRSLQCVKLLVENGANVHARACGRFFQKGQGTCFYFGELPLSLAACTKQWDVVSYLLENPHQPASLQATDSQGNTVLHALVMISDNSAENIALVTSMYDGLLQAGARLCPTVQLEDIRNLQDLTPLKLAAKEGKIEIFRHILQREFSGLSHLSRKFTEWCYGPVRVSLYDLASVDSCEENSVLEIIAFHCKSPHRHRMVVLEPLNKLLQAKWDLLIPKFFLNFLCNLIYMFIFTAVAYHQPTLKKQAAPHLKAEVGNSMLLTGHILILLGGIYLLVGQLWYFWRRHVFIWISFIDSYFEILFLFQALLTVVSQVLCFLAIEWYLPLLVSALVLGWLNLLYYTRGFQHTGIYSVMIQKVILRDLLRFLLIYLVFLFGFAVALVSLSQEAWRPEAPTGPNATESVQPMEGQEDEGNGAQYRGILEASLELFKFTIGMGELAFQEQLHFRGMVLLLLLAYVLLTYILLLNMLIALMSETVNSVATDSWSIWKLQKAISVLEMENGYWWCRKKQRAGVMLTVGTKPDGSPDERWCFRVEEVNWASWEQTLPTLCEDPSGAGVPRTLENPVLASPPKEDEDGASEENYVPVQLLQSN
Description: Antagonist activity at human TRPV2 expressed in HEK293T cells assessed as LPC-induced intracellular Ca2+ influx at 100 uM by Fluo-4 AM staining-based fluorescence analysis. Format: cell-based. Particulars: HEK-293T. In short, it runs like this:
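hTRPV2 transiently transfected into HEK293T, seeded 6 h after transfection and used 18 h later. Fluo-4 loading in probenecid-free buffer, 37 °C. Agonist 30 and 40 μM LPC; ruthenium red 5 μM as reference blocker; 100 μM compound given alone or pretreated 3 min. Read-out ΔF/F0 (%).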

Assay [6] has as its target Transient receptor potential cation channel subfamily M member 8 (Mus musculus) (UniProt Q8R4D5). As to conditions: Dorsal root ganglion, HEK T-REx, 10 to 50 uM.
Assay [7] shares this target. As to conditions: Dorsal root ganglion, HEK T-REx, 100 uM.
Assay [8] has the same target. Particulars: Dorsal root ganglion, HEK T-REx, 100 uM. The source holds these as a separate data set.
Assay [9] concerns the target T1, Transient receptor potential cation channel subfamily V member 1. Description: Antagonist activity at human brain TRPV1 expressed in HEK293T cells assessed as CAP-induced intracellular Ca2+ influx at 100 uM by Fluo-4 AM staining-based fluorescence analysis. Format: cell-based. As to conditions: HEK-293T. In short, it runs like this:
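Stable hTRPV1 in HEK293T (G418 selected), Fluo-4 loaded, 37 °C. 100 μM compound alone, or pretreated 3 min before 0.01 μM capsaicin; 10 μM BCTC reference. Data as % of 10 μM capsaicin.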

Assay [10] addresses Transient receptor potential cation channel subfamily M member 8 (Mus musculus, UniProt Q8R4D5). The experiment in a line: (§1) Antagonist at TRPM8 isolated from mouse dorsal root ganglion cells expressed in HEK T-REx cells assessed as inhibition of menthol-induced intracellular Ca2+ influx by fluorescence-based assay. Format: cell-based. An outline of the steps:
(§2)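 Tetracycline-induced mTRPM8 in HEK T-REx, Fluo-4 Ca2+ at 37 °C. Antagonists (e.g. 0.01−100 μM, CNA up to 500 μM) preincubated 3 min before 10 μM menthol. IC50 from dose−inhibition curves, data as % of 10 μM menthol; n = 4−12.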

Assay [11] deals with Transient receptor potential cation channel subfamily M member 8 (Mus musculus) (UniProt Q8R4D5). The description is as §1. Format: cell-based. An outline of the steps:
as §2

Assay [12] deals with T1, Transient receptor potential cation channel subfamily V member 1. The experiment in a line: Competitive antagonist activity at human brain TRPV1 expressed in HEK293T cells assessed as inhibition of CAP-induced intracellular Ca2+ influx preincubated for 3 mins followed by CAP challenge by Schlid plot analysis. Format: cell-based. In short, it runs like this: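 hTRPV1-HEK293T; capsaicin curves 0.0001−10 μM with 10, 30, 50 μM compound after 3 min preincubation. Schild plots (log(dose ratio − 1) vs log antagonist), six series; slope not differing from unity taken as competitive; KB derived.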

In assay [13] the target is Transient receptor potential cation channel subfamily M member 8 (Mus musculus) (UniProt Q8R4D5). Particulars: Dorsal root ganglion, HEK T-REx, 100 uM. The source holds these as a separate data set.

T1 sequence (Q8NER1 whole entry): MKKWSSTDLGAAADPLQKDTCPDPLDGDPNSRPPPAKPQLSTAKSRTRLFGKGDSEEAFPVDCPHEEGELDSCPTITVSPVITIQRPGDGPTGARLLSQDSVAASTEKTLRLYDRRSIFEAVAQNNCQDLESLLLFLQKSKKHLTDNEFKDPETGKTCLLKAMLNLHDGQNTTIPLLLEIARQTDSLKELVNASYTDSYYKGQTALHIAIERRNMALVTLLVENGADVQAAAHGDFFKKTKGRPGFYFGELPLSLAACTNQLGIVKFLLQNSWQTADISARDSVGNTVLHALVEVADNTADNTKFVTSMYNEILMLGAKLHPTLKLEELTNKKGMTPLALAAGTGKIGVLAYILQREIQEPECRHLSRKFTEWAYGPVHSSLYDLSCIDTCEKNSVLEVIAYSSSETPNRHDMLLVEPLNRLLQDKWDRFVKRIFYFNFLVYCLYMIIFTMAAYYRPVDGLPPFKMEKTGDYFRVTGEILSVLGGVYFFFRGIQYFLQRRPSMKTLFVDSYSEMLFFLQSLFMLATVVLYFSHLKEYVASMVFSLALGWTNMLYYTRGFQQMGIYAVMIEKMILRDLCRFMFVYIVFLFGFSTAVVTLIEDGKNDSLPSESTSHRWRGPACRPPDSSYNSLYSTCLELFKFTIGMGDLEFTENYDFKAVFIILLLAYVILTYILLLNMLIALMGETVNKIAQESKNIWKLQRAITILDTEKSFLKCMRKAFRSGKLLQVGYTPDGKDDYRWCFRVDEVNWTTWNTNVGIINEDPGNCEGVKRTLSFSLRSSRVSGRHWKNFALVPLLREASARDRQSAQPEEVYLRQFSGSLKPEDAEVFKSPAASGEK
T2 sequence (O75762 whole entry): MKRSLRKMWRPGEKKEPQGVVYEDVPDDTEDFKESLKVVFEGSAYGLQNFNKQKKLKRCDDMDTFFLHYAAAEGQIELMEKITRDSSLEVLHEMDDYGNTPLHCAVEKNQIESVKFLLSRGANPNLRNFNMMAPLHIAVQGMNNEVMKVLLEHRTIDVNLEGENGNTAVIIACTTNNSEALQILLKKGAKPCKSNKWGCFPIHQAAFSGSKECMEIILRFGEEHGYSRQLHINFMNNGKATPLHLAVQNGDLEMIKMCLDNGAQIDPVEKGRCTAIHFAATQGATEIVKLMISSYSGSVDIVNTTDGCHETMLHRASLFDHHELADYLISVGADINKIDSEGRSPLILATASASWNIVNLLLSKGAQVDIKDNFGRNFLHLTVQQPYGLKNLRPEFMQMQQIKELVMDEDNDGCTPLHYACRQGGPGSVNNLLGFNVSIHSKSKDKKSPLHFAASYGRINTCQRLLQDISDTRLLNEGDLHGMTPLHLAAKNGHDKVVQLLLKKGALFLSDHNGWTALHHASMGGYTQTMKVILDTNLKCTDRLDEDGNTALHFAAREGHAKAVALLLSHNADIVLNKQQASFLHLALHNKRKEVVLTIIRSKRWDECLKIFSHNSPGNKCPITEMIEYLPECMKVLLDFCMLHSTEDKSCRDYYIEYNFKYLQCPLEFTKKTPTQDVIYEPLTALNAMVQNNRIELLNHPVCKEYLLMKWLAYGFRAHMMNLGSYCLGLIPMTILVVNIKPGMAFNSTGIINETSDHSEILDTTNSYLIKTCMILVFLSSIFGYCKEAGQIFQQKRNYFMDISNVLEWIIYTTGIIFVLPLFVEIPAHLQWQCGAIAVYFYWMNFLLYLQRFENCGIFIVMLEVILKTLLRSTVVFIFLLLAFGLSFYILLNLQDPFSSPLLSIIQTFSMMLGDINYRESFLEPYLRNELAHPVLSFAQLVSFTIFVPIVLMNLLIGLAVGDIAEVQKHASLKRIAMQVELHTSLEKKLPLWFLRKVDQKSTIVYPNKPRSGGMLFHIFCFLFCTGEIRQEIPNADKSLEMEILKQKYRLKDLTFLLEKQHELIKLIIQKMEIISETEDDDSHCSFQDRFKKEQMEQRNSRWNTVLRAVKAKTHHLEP
Transient receptor potential cation channel subfamily M member 8, sequence (Q8R4D5 whole entry): as the sequence (Q8R4D5 whole entry) above

Consider `CC[C@H]1C[C@@H]2CN3CCc4c([nH]c5ccc(OC)cc45)[C@](C(=O)OC)(C2)[C@H]13` [VOACANGINE], for which the inhibition result in [1], in [4], in assay [8] and in [13] was “Active” throughout. Further, the outcome in [2], in assay [3] and in assay [5] was inactive. For the same molecule, the inhibition result in assay [6] and in assay [7] was “inactive” in each case. Also, in assay [9], the result was Active. Besides, the half-maximal inhibitory concentration (IC50) in assay [10] came out at 9 µM. In [11], the inhibition result is “Dose-dependent effect”. Moreover, the Kb in assay [12] (HEK-293T) is 18 µM; in assay [12] (read-out: pA2 (converted)), 20 µM.
